In brackets after ≈: the same amount, converted by molar mass.
Tests used:
Clostridioides difficile [1] = assay: Antibacterial activity against Clostridium difficile VPI 10463 ATCC 43255 assessed as bacterial growth inhibition incubated for 48 hrs under anaerobic condition by CLSI protocol based assay; format: functional; conditions: ATCC 43255 VPI 10463, 48 h
Summary of the method: (§1)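 Broth microdilution following CLSI guidance. Strains pre-grown anaerobically on BHIS agar (BHI plus yeast extract, vitamin K1, hemin) at 37 °C for 48 h. ~10^5 CFU/mL in BHIS broth added to serial compound dilutions. Incubated anaerobically at 37 °C for 48 h. MIC is the lowest concentration showing visible growth inhibition.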

Clostridioides difficile [2] = assay: Antibacterial activity against Clostridium difficile 4118 ATCC BAA 1870 assessed as bacterial growth inhibition incubated for 48 hrs under anaerobic condition by CLSI protocol-based assay; format: functional; conditions: 4118 ATCC BAA 1870, 48 h; summary of the method: as §1
Enterobacter cloacae = assay: Effect on growth of Enterobacter cloacae ATCC BAA 1143 assessed as bacterial growth inhibition measured after 16 to 18 hrs grown in tryptic soy medium by CLSI method; format: organism-based; conditions: in vivo
Summary of the method: (§2)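 CLSI microdilution. Colonies from TSA (16-20 h, 37 °C) suspended in PBS to 0.5 McFarland, then diluted in TSB to ~10^5 CFU/mL. Incubated with serial compound dilutions for 16-20 h at 37 °C. MIC is the lowest concentration inhibiting growth.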

Escherichia coli = assay: Effect on growth of Escherichia coli ATCC 25922 assessed as bacterial growth inhibition measured after 16 to 18 hrs by CLSI method; format: organism-based; conditions: in vivo; summary of the method: as §2
[3] = Effect on growth of Lactobacillus gasseri EX336960VC03 HM 400 measured after 48 hrs in 5% CO2 by CLSI method; conditions: lactobacillus gasseri ex336960vc03, 48 h
[4] = Effect on growth of Lactobacillus crispatus JV-V01 HM 103 measured after 48 hrs in 5% CO2 by CLSI method; conditions: lactobacillus crispatus jv-v01, 48 h
Bifidobacterium bifidum = assay: Effect on growth of Bifidobacterium bifidum 212A ATCC 11863 measured after 48 hrs in anerobic conditions by CLSI method; format: organism-based; conditions: in vivo
[5] = system: Lacticaseibacillus paracasei; assay: Effect on growth of Lactobacillus casei ATCC 334 measured after 48 hrs in 5% CO2 by CLSI method

Compound | MIC (Clostridioides difficile [1]) [µM] | MIC (Clostridioides difficile [2]) [µM] | further results
O=c1[nH]cnc2c([N+](=O)[O-])csc12 | 10 (≈ 1.97 µg/mL) | 20 (≈ 3.94 µg/mL) | –
GENTAMICIN | – | – | MIC (Enterobacter cloacae): <= 1 uM; MIC (Escherichia coli): 8 µM
Cc1nc2c([N+](=O)[O-])scc2c(=O)[nH]1 | 38 (≈ 8.03 µg/mL) | 38 (≈ 8.03 µg/mL) | MIC (Enterobacter cloacae): > 700 µM; MIC (Escherichia coli): > 700 µM; MIC [3]: > 700 µM; MIC [4]: > 700 µM; MIC (Bifidobacterium bifidum): > 700 µM; MIC [5]: > 700 µM
Cc1nc2cscc2c(=O)[nH]1 | 768 (≈ 128 µg/mL) | 192 (≈ 31.9 µg/mL) | –
O=c1[nH]c(-c2ccccc2)nc2ccsc12 | > 560 | > 560 | –
Cc1nc2c([N+](=O)[O-])cccc2c(=O)[nH]1 | 156 (≈ 32 µg/mL) | 312 (≈ 64 µg/mL) | MIC (Enterobacter cloacae): > 700 µM; MIC (Escherichia coli): > 700 µM; MIC [3]: > 700 µM; MIC [4]: > 700 µM; MIC (Bifidobacterium bifidum): > 700 µM; MIC [5]: > 700 µM
N#Cc1ccc(/C=C/c2nc3c([N+](=O)[O-])csc3c(=O)[nH]2)cc1 | > 197 | > 197 | –
Cc1nc2c([N+](=O)[O-])csc2c(=O)n1-c1cccc(C(=O)O)c1 | 193 (≈ 63.9 µg/mL) | > 386 | –
Cc1ncc([N+](=O)[O-])n1CCO [METRONIDAZOLE] | 1.5 (≈ 0.257 µg/mL) | 0.7 (≈ 0.12 µg/mL) | MIC [3]: > 1496 µM; MIC [4]: > 1496 µM; MIC (Bifidobacterium bifidum): > 1496 µM; MIC [5]: 47 µM (≈ 8.04 µg/mL)
Cc1nc2c([N+](=O)[O-])csc2c(=O)n1CC(=O)N1CCOCC1 | 94 (≈ 31.8 µg/mL) | 47 (≈ 15.9 µg/mL) | –
Cc1nc2c([N+](=O)[O-])csc2c(=O)n1CC(=O)OC(C)(C)C | 98 (≈ 31.9 µg/mL) | 49 (≈ 15.9 µg/mL) | –
CN[C@H](CC(C)C)C(=O)N[C@H]1C(=O)N[C@@H](CC(N)=O)C(=O)N[C@H]2C(=O)N[C@H]3C(=O)N[C@H](C(=O)N[C@H](C(=O)O)c4cc(O)cc(O)c4-c4cc3ccc4O)[C@H](O)c3ccc(c(Cl)c3)Oc3cc2cc(c3O[C@@H]2O[C@H](CO)[C@@H](O)[C@H](O)[C@H]2O[C@H]2C[C@](C)(N)[C@H](O)[C@H](C)O2)Oc2ccc(cc2Cl)[C@H]1O [VANCOMYCIN] | 0.3 (≈ 0.435 µg/mL) | 0.7 (≈ 1.01 µg/mL) | MIC [3]: <= 1 uM; MIC [4]: <= 1 uM
Cc1nc2c(F)cccc2c(=O)[nH]1 | > 718 | > 718 | –
Cc1nc2c([N+](=O)[O-])csc2c(=O)n1-c1ccc(C(C)C)cc1 | > 389 | > 389 | –
CCCc1nc2c([N+](=O)[O-])csc2c(=O)[nH]1 | 67 (≈ 16 µg/mL) | 67 (≈ 16 µg/mL) | –
Cc1nc2c([N+](=O)[O-])csc2c(=O)n1Cc1ccccc1[N+](=O)[O-] | 23 (≈ 7.97 µg/mL) | 23 (≈ 7.97 µg/mL) | –
Cc1nc2c(C)csc2c(=O)[nH]1 | > 710 | > 710 | –
Cc1nc2c([N+](=O)[O-])csc2c(=O)n1CC(=O)N1CCN(C)CC1 | 91 (≈ 32 µg/mL) | 91 (≈ 32 µg/mL) | –
COc1ccc(-n2c(C)nc3c([N+](=O)[O-])csc3c2=O)cc1 | 101 (≈ 32 µg/mL) | 202 (≈ 64.1 µg/mL) | –
Cc1nc2c([N+](=O)[O-])csc2c(=O)n1CCc1ccccc1 | 13 (≈ 4.1 µg/mL) | 13 (≈ 4.1 µg/mL) | –
O=C(O)c1ccc(/C=C/c2nc3c([N+](=O)[O-])csc3c(=O)[nH]2)cc1 | 184 (≈ 63.2 µg/mL) | 46 (≈ 15.8 µg/mL) | –
Cc1csc2c(O)ncnc12 | > 770 | > 770 | –
Cc1nc2ncccc2c(=O)[nH]1 | > 794 | > 794 | –
Cc1nc2c(N)cccc2c(=O)[nH]1 | > 730 | > 730 | –
O=c1[nH]c(/C=C/c2ccc([N+](=O)[O-])cc2)nc2c([N+](=O)[O-])csc12 | 12 (≈ 4.13 µg/mL) | 24 (≈ 8.26 µg/mL) | –
Cc1nc2ccsc2c(=O)[nH]1 | 385 (≈ 64 µg/mL) | > 770 | –

Compound | MIC (Clostridioides difficile [1]) [µM] | MIC (Clostridioides difficile [2]) [µM] | further results
O=[N+]([O-])c1csc2c(Cl)nc(/C=C/c3ccc(F)cc3)nc12 | 95 (≈ 31.9 µg/mL) | 95 (≈ 31.9 µg/mL) | –
COc1ccc(Cn2c(C)nc3c([N+](=O)[O-])csc3c2=O)cc1 | 24 (≈ 7.95 µg/mL) | 24 (≈ 7.95 µg/mL) | –
O=c1[nH]c(/C=C/c2cccs2)nc2c([N+](=O)[O-])csc12 | 13 (≈ 3.97 µg/mL) | 13 (≈ 3.97 µg/mL) | –
COc1ccc(/C=C/c2nc3c([N+](=O)[O-])csc3c(=O)[nH]2)cc1 | 12 (≈ 3.95 µg/mL) | 12 (≈ 3.95 µg/mL) | –
CCOC(=O)Cn1c(C)nc2c([N+](=O)[O-])csc2c1=O | 54 (≈ 16.1 µg/mL) | 54 (≈ 16.1 µg/mL) | –
O=C(O)c1ccc(/C=C/c2nc3c([N+](=O)[O-])csc3c(=O)[nH]2)o1 | > 384 | > 384 | –
Cc1nc2c([N+](=O)[O-])csc2c(=O)n1Cc1cccc([N+](=O)[O-])c1 | 23 (≈ 7.97 µg/mL) | 23 (≈ 7.97 µg/mL) | –
O=c1[nH]c(/C=C/c2ccc(O)cc2)nc2c([N+](=O)[O-])csc12 | 13 (≈ 4.1 µg/mL) | 26 (≈ 8.2 µg/mL) | –
Cc1nc2c([N+](=O)[O-])coc2c(=O)[nH]1 | 41 (≈ 8 µg/mL) | 41 (≈ 8 µg/mL) | MIC (Enterobacter cloacae): > 700 µM; MIC (Escherichia coli): > 700 µM; MIC [3]: > 700 µM; MIC [4]: > 700 µM; MIC (Bifidobacterium bifidum): > 700 µM; MIC [5]: > 700 µM
O=c1[nH]c(/C=C/c2ccco2)nc2c([N+](=O)[O-])csc12 | 27 (≈ 7.81 µg/mL) | 27 (≈ 7.81 µg/mL) | –
O=c1[nH]c(/C=C/c2cccc(F)c2)nc2c([N+](=O)[O-])csc12 | 13 (≈ 4.12 µg/mL) | 13 (≈ 4.12 µg/mL) | –
C#Cc1ccc(/C=C/c2nc3c([N+](=O)[O-])csc3c(=O)[nH]2)cc1 | 12 (≈ 3.88 µg/mL) | 6 (≈ 1.94 µg/mL) | –
CCc1nc2c([N+](=O)[O-])csc2c(=O)[nH]1 | 35 (≈ 7.88 µg/mL) | 35 (≈ 7.88 µg/mL) | –
Cc1nc(Nc2ccccc2)c2scc([N+](=O)[O-])c2n1 | 14 (≈ 4.01 µg/mL) | 28 (≈ 8.02 µg/mL) | –
Cc1nc2c([N+](=O)[O-])csc2c(=O)n1Cc1ccc(C#N)cc1 | 50 (≈ 16.3 µg/mL) | 25 (≈ 8.16 µg/mL) | –
O=c1[nH]c(/C=C/c2ccccc2)nc2c([N+](=O)[O-])csc12 | 52 (≈ 15.6 µg/mL) | 13 (≈ 3.89 µg/mL) | –
Cc1nc2ccoc2c(=O)[nH]1 | > 852 | > 852 | –
Oc1ncnc2ccsc12 | 840 (≈ 128 µg/mL) | 420 (≈ 63.9 µg/mL) | –
O=c1c2scc([N+](=O)[O-])c2nc(/C=C/c2ccc(F)cc2)n1Cc1ccccc1 | 157 (≈ 64 µg/mL) | 157 (≈ 64 µg/mL) | –
Cc1nc2c([N+](=O)[O-])csc2c(=O)n1CC(=O)Nc1ccccc1 | 23 (≈ 7.92 µg/mL) | 46 (≈ 15.8 µg/mL) | –
O=[N+]([O-])c1csc2c(N3CCOCC3)nc(/C=C/c3ccc(F)cc3)nc12 | 166 (≈ 64.1 µg/mL) | 166 (≈ 64.1 µg/mL) | –
O=c1[nH]cnc2ccc([N+](=O)[O-])cc12 | 335 (≈ 64 µg/mL) | 335 (≈ 64 µg/mL) | MIC (Enterobacter cloacae): > 700 µM; MIC (Escherichia coli): > 700 µM; MIC [3]: > 700 µM; MIC [4]: > 700 µM; MIC (Bifidobacterium bifidum): > 700 µM; MIC [5]: > 700 µM
O=c1[nH]c(-c2cccc([N+](=O)[O-])c2)nc2c([N+](=O)[O-])csc12 | 50 (≈ 15.9 µg/mL) | 50 (≈ 15.9 µg/mL) | –
Cc1nc2c([N+](=O)[O-])csc2c(=O)n1-c1ccc(-c2ccccc2)cc1 | 176 (≈ 64 µg/mL) | 352 (≈ 128 µg/mL) | –
Cc1nc(Cl)c2scc([N+](=O)[O-])c2n1 | 34 (≈ 7.81 µg/mL) | 17 (≈ 3.9 µg/mL) | –
Cc1nc2c([N+](=O)[O-])csc2c(=O)n1CC(=O)O | > 475 | > 475 | –
